# Assays:
# [1] = organism: Canis lupus familiaris; assay: Selectivity for COX2 over COX1
# [2] = biological target: T1, Cyclooxygenase-2 (Canis lupus familiaris, UniProt Q8SPQ9); assay: Inhibition of COX2 in canine whole blood; type: tissue-based
# T1 sequence (Q8SPQ9 whole entry): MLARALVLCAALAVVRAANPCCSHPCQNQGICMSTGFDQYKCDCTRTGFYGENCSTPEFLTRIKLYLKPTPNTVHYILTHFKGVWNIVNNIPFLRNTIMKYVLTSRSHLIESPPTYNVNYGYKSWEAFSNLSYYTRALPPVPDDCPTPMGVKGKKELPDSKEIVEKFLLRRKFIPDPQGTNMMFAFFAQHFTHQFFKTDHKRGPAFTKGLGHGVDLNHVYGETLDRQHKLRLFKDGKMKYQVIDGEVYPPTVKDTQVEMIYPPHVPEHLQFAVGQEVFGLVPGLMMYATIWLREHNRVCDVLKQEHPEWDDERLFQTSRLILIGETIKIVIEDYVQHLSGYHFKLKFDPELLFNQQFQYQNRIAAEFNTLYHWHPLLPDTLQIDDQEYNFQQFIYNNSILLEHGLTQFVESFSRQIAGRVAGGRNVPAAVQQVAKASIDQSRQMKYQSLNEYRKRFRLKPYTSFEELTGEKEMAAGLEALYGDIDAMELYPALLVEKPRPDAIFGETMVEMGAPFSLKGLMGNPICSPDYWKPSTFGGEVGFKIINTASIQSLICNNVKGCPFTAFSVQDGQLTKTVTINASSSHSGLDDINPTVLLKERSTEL
# Summary of the method: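 Heparinized canine whole blood incubated overnight at 37 °C with drug plus LPS to stimulate PGE2. LPS-only controls gave maximum PGE2 and vehicle-only controls gave background. EDTA (0.3% final) then added and plasma collected and frozen. PGE2 measured by EIA, with samples diluted 1/1000.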
# [3] = biological target: T2, Prostaglandin G/H synthase 1 (Canis lupus familiaris, UniProt Q8HZR1); assay: Inhibition of COX1 in canine whole blood
# T2 sequence (Q8HZR1 whole entry): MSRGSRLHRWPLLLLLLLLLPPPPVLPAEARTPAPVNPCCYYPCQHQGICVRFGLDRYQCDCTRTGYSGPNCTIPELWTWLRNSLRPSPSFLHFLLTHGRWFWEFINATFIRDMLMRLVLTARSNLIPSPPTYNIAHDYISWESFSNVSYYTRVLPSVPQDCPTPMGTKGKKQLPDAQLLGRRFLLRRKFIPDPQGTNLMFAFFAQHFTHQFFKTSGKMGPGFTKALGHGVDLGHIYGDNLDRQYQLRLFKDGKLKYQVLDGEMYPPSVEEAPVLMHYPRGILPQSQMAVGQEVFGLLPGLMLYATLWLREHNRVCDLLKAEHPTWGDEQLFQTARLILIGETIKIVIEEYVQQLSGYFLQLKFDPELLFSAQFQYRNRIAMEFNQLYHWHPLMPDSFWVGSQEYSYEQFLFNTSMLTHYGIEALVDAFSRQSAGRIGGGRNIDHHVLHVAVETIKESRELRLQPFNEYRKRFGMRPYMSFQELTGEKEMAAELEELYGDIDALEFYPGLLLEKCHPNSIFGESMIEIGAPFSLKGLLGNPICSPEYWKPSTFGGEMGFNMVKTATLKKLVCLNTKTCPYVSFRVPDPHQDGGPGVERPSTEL
# Summary of the method: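 Canine whole blood incubated with drug for 1 h at 37 °C, with drug-free samples as maximum TXB2 controls. EDTA (0.3% final) then added and serum collected and frozen. COX-1 activity read as TXB2 production by EIA, with samples diluted 1/10,000.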
# [4] = Half life in dog; type: ADME, organism-based, Canis lupus familiaris; details: in vivo
# [5] = Oral bioavailability in dog; type: ADME, organism-based, Canis lupus familiaris; details: in vivo
Ratio IC50 [1],IC50 [2] [nM],IC50 [3] [nM],half-life [4] [h],bioavailability [5] [%],Compound
78,290,22700,,,CS(=O)(=O)c1ccc(-n2nc(C(F)(F)F)cc2-c2ccc(-c3cscn3)cc2F)nc1
,> 500,,,,CS(=O)(=O)c1ccc(-n2nc(C(F)(F)F)cc2-c2cccc(-c3cscn3)c2)nc1
83,60,5000,,,CS(=O)(=O)c1ccc(-n2nc(C(F)F)cc2-c2ccc(-c3ccco3)c(F)c2)nc1
200,19,3800,,,Cc1cc(-c2cc(C(F)F)nn2-c2ccc(S(C)(=O)=O)cn2)ccc1-c1cscn1
,> 500,,,,Cc1scnc1-c1ccc(-c2cc(C(F)(F)F)nn2-c2ccc(S(C)(=O)=O)cn2)cc1
> 313,160,> 50000,,,CS(=O)(=O)c1ccc(-n2nc(C(F)(F)F)cc2-c2ccc(-c3cscn3)cc2)nc1
340,10,3400,,,Cc1cc(-c2cc(C(F)(F)F)nn2-c2ccc(S(C)(=O)=O)cn2)ccc1-c1ccco1
212,110,23400,,,CS(=O)(=O)c1ccc(-n2nc(C(F)(F)F)cc2-c2ccc(-c3nccs3)c(C#N)c2)nc1
759,20,18200,,,CS(=O)(=O)c1ccc(-n2nc(C(F)(F)F)cc2-c2ccc(-c3ccco3)cc2)nc1
,> 500,,,,COC(=O)c1cc(-c2cc(C(F)(F)F)nn2-c2ccc(S(C)(=O)=O)cn2)ccc1-c1ccco1
238,210,50000,,,CS(=O)(=O)c1ccc(-n2nc(C(F)(F)F)cc2-c2ccc(-c3nccs3)cc2)nc1
550,10,5500,,,CS(=O)(=O)c1ccc(-n2nc(C(F)F)cc2-c2ccc(-c3ccco3)c(Cl)c2)nc1
15,180,2700,,,CS(=O)(=O)c1ccc(-n2nc(C(F)(F)F)cc2-c2ccc(-c3cncs3)cc2)nc1
558,50,27900,,,CS(=O)(=O)c1ccc(-n2nc(C(F)(F)F)cc2-c2ccc(-c3ccco3)c(F)c2)nc1
487,30,12700,,,Cc1cc(-c2cc(C(F)(F)F)nn2-c2ccc(S(C)(=O)=O)cn2)ccc1-c1cocn1
> 4170,12,> 50000,16.4,34,CS(=O)(=O)c1ccc(-n2nc(C(F)(F)F)cc2-c2ccc(-c3ccco3)c(Cl)c2)nc1
171,65,11100,,,Cc1cc(-c2cc(C(F)(F)F)nn2-c2ccc(S(C)(=O)=O)cn2)ccc1-c1ncco1
4.9,410,2000,,,CS(=O)(=O)c1ccc(-n2nc(C(F)(F)F)cc2-c2ccc(-c3ccco3)c(C(N)=O)c2)nc1
92,130,12000,,,CS(=O)(=O)c1ccc(-n2nc(C(F)F)cc2-c2ccc(-c3ccco3)cc2)nc1
172,90,15500,,,Cc1cc(-c2cc(C(F)(F)F)nn2-c2ccc(S(C)(=O)=O)cn2)ccc1-c1cscn1
> 320,< 50,16000,,,CS(=O)(=O)c1ccc(-n2nc(C(F)(F)F)cc2-c2ccc(-c3cscn3)c(Cl)c2)nc1
154,13,2000,,,CS(=O)(=O)c1ccc(-n2nc(C(F)(F)F)cc2-c2ccc(-c3ccco3)c(C#N)c2)nc1

# Source: ChEMBL document CHEMBL1146113, “Synthesis and SAR of heteroaryl-phenyl-substituted pyrazole derivatives as highly selective and potent canine COX-2 inhibitors” (Bioorg Med Chem Lett, 2006)
